From ChEMBL document CHEMBL1148355, “Inhibition of group IVA cytosolic phospholipase A2 by novel 2-oxoamides in vitro, in cells, and in vivo” (J Med Chem, 2004) come the findings set out here.

Experiment [1] addresses T1, Cytosolic phospholipase A2 (Homo sapiens) (UniProt P47712).
T1 sequence (whole entry): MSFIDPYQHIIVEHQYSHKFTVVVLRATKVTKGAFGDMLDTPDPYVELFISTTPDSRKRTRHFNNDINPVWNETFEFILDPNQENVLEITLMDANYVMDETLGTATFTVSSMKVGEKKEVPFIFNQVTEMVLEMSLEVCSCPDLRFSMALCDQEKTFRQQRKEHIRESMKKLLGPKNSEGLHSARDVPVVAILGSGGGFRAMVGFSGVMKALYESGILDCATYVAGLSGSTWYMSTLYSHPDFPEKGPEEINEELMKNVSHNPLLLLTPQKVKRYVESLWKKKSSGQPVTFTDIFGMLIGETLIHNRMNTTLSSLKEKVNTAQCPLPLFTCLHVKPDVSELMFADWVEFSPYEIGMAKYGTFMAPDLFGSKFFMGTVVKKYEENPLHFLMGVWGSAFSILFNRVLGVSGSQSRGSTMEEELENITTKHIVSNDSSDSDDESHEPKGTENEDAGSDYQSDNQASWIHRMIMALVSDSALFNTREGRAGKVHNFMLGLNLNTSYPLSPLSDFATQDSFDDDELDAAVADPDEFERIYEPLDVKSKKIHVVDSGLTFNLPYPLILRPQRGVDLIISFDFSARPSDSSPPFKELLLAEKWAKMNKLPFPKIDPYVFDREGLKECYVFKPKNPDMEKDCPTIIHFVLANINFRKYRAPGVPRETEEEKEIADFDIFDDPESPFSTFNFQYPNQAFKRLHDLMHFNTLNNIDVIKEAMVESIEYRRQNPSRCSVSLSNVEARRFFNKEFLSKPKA
Description: Mole fraction of compound in the total substrate interface required to inhibit human GIVA PLA2 by 50%. In short, it runs like this:
(§1)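 GIVA PLA2 activity measured on mixed micelles of TX-100 (400 μM), 1-palmitoyl-2-[14C]arachidonoyl PC (97 μM) and PIP2 (3 μM, 0.6 mol %). Inhibitor surface mole fraction varied within the micelles; percent inhibition calculated relative to a DMSO control. Xi(50) is the mole fraction giving 50% inhibition, obtained by a logarithmic or linear fit.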

For experiment [2], the target named is T1, Cytosolic phospholipase A2 (Homo sapiens). The experiment is described as follows: Percent inhibition of human GIVA PLA2 by the compound at a concentration (mole fraction) of 0.01. In short, it runs like this:
as §1

Experiment [3] concerns Rattus norvegicus. Description: Compound was tested for in vivo antiinflammatory activity in rat. In kind it is functional, organism-based. The procedure, abridged: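 Carrageenan paw edema in Fisher 344 rats (150–200 g), both sexes. Edema induced by 0.1 mL 2% w/v carrageenan in saline, intradermal into the right footpad. Compound suspended in Tween 80/water and given ip at the same time. Rats killed at 3.5 h, injected minus uninjected paw weight taken, and % inhibition calculated vs water controls. Four concentrations tested, two groups of five; mean of two experiments.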

The species entered for experiment [4] is Mus musculus. Description: Compound was tested on P388D1 macrophage-like cell line (AA-derived products) for inhibition of the GIVA PLA2 in the long-term lipopolysaccharide. In kind it is functional, organism-based.
Experiment [5] relates to Rattus norvegicus. The experiment is described as follows: Compound was tested for in vivo analgesic activity in rat. It is filed as functional.
Experiment [6] is filed under the species Mus musculus. The experiment is described as follows: Compound was tested on P388D1 macrophage-like cell line (PGE2 production) for inhibition of the GIVA PLA2 in the long-term lipopolysaccharide. In kind it is functional, organism-based. The procedure, abridged:
(§2)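 P388D1 murine macrophages plated at 10^6 cells/well and left to adhere overnight. Starved 1 h in 0.2% FCS medium. Compound added in DMSO (<0.5% v/v) 30 min before 100 ng/mL LPS for 18 h. Medium PGE2 measured by enzyme immunoassay and normalized to DMSO/LPS controls. IC50 taken from a logarithmic fit.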

For experiment [7], the target named is T1, Cytosolic phospholipase A2 (Homo sapiens). The experiment is described as follows: Percent inhibition of human GIVA PLA2 by the compound at a concentration (mole fraction) of 0.05. The procedure, abridged: as §1
The species named for experiment [8] is Mus musculus. Description: Tested on P388D1 macrophage-like cell line (AA-derived products) for inhibition of the GIVA PLA2 in the long-term lipopolysaccharide. It is filed as functional, organism-based.
For experiment [9], the species on record is Mus musculus. Description: Tested on P388D1 macrophage-like cell line (PGE2 production) for inhibition of the GIVA PLA2 in the long-term lipopolysaccharide. It is filed as functional, organism-based. The procedure, abridged:
as §2

For experiment [10], the target named is T1, Cytosolic phospholipase A2 (Homo sapiens). Description: Percent inhibition of human GIVA PLA2 by the compound at a concentration (mole fraction) of 0.02. The procedure, abridged: as §1
The target is the same in experiment [11]. Description: Percent inhibition of human GIVA PLA2 by the compound at a concentration (mole fraction) of 0.08. The procedure, abridged: as §1
Where [12] appears, read: in the assay text read “of 0.091” for “of 0.01”.

`CCCCCCCCCCCCCC(=O)C(=O)N[C@@H](C)CCC(=O)O` yielded an X1(50) in experiment [1] of 0.021.
For `CCCCCCCCCCCCCC(=O)C(=O)N[C@H](CCC(=O)O)Cc1ccccc1`, in experiment [1], the X1(50) turned out to be 0.035.
Usually inhibition stands for the share of the control response that was lost under treatment. A higher inhibition goes with a response far below the control. In the case of `CCCCCCCCCCCCCC(=O)C(=O)N1CCC[C@H]1CCC(=O)O`, the inhibition in experiment [2] (setting [12]) was 24%.
A word on the IC50: it is the concentration that gives 50% inhibition. In turn, `CCCCCCCCCCC(=O)C(=O)N[C@@H](CCCC)CCC(=O)O` yielded an EC50 in experiment [3] of 0.1 mmol/kg. In experiment [1], this molecule came in with an X1(50) of 0.009. Moreover, the IC50 in experiment [4] was determined as 7.6 µM; in experiment [6], 5.8 µM. In addition, the Analgesic activity in [5] turned out to be 63%.
In [2], `CCCCCCCC/C=C\CCCCCCCCNC(=O)C(=O)CCCCC` showed an inhibition of 0%.
The molecule `CCCCCCC(=O)C(=O)N[C@H](CCC(=O)O)Cc1ccccc1` returned an inhibition in experiment [2] (setting [12]) of 24%.
As for `CCCCCCC(=O)C(=O)NCCCC(=O)O`, in experiment [7], the inhibition was 0%.
`CCCCCCCCCCCCCCC(=O)C(=O)NCCCC(=O)O` displayed an EC50 in experiment [3] of 0.01 mmol/kg. Besides, the X1(50) in experiment [1] is 0.017. The IC50 turned out to be 8.6 µM in [8] and 7.8 µM in [9]. For the same molecule, the Analgesic activity in experiment [5] is given as 93%.
In experiment [3], `CCCCCCCCCCCCCC(=O)C(=O)N[C@H](CCC(=O)O)CC(C)C` gave an EC50 of 0.008 mmol/kg. The X1(50) in experiment [1] is 0.017. The IC50 in experiment [4] is 4.6 µM; in experiment [6] it was 10 µM. The Analgesic activity in [5] came out at 69%.
`NC(=O)C(=O)CCCCc1ccccc1` displayed an inhibition in experiment [2] of 0%.
As to `CCCCCCCCCCC(=O)C(=O)N1CCC[C@H]1CCC(=O)O`, the inhibition in [2] (setting [12]) was 0%.
Take `CCCCCCCCCCCCCCC(=O)C(=O)NCCCCC`: the inhibition in experiment [10] amounted to 22%.
`CCCCCCCCCCCCCC(=O)C(=O)N[C@@H](CCCC)CCC(=O)O`: in experiment [1], the X1(50) amounted to 0.01.
`CCCCCCCCCCCCCCC(=O)C(=O)NCCCC(=O)OC` gave an inhibition in experiment [11] of 0%.
`CCCCCCCCCCC(=O)C(=O)N[C@H](CCC(=O)O)CC(C)C` yielded an X1(50) in experiment [1] of 0.021.
Regarding `CCCCCCCCCCCCCCCC(=O)NCCCC(=O)O`, the inhibition in experiment [11] is 22%.
For `CCCCCCCCCCOC[C@@H](CCC(=O)O)NC(=O)C(=O)CCCCCCCCCC`, the X1(50) in experiment [1] is 0.047.
`CCCCCCCCCCCCCC(=O)C(N)=O`: the inhibition in experiment [2] was found to be 0%.
`CCCCCCCCCCOC[C@H](CCC(=O)O)NC(=O)C(=O)CCCCCCCCCC`: in [1], the X1(50) came out at 0.045.
In turn, `CCCCCCCCCCCCCCCCNC(=O)C(=O)CC` had an inhibition in [2] of 0%.
`CCCCCCCC/C=C\CCCCCCCCNC(=O)C(=O)CCCCCCCCCCCCCC` returned an inhibition in experiment [7] of 0%.
Turning to `CCCCCCCCCCC(=O)C(=O)N[C@H](CCCC)CCC(=O)O`, the X1(50) in experiment [1] amounted to 0.068.
